Reference: ChEMBL document CHEMBL4715752, “Synthesis and anti-leishmanial evaluation of 1-phenyl-2,3,4,9-tetrahydro-1H-β-carboline derivatives against Leishmania infantum” (Eur J Med Chem, 2016)
≈ marks a conversion by molar mass, not a printed value.

Key:
Leishmania infantum [1] = assay: Antileishmanial activity against Leishmania infantum BCN150 promastigotes expressing IFP1.4 assessed as inhibition of parasite growth by measuring the infrared fluorescence incubated for 48 hrs; assay type: functional, organism-based; details: BCN150, 48 h
Outline: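 Transgenic infrared-fluorescent L. infantum BCN150 promastigotes in 96-well plates. 200 µL culture per well at 1 × 10^6 with graded compound concentrations (1, 10, 100). Incubated 48 h at 26 °C, then promastigote growth assessed.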

Leishmania infantum [2] = assay: Antileishmanial activity against Leishmania infantum BCN150 amastigotes expressing IFP1.4 infected in BALB/c mouse splenocytes incubated for 72 hrs by infrared fluorescence imaging analysis; assay type: functional, organism-based; details: BCN150, Splenocyte
Outline: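 Spleens from female BALB/c mice infected intraperitoneally. Splenocytes washed 3x in PBS and seeded in 384-well plates in RPMI, 20% FCS, 1 mM pyruvate, vitamins, 10 mM HEPES, penicillin/streptomycin. Wells set by fixed IR fluorescence per well, not by cell count. Compounds at various concentrations for 72 h. Fluorescence read at 700 nm on an infrared imager.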

[3] = Cytotoxicity against mouse splenocytes by alamar blue assay; assay type: cell-based, Splenocyte
[4] = Selectivity index, ratio of CC50 for mouse splenocytes to IC50 for Leishmania infantum BCN150 promastigotes expressing IFP1.4; assay type: toxicity; details: read-out: Ratio CC50/IC50
[5] = Selectivity index, ratio of CC50 for mouse splenocytes to IC50 for Leishmania infantum BCN150 amastigotes expressing IFP1.4 infected in BALB/c mouse splenocytes; assay type: toxicity, cell-based; details: read-out: Ratio CC50/IC50
Leishmania infantum [6] = assay: Antileishmanial activity against late log phase promastigote stage of Leishmania infantum MHOM/FR/78/LEM75 assessed as inhibition of parasite growth incubated for 48 hrs by hemocytometer counting method; assay type: functional, organism-based; details: MHOM/FR/78/LEM75, 48 h

Row | SMILES | IC50 (Leishmania infantum [2]) [µM] | IC50 (Leishmania infantum [1]) [µM] | CC50 [3] [µM] | selectivity ratio [4] | selectivity ratio [5] | IC50 (Leishmania infantum [6]) [µg/mL]
1 | COc1cccc(NC(=O)CN2CCc3c([nH]c4ccccc34)C2c2ccccc2)c1 (configuration not stated) | 1.23 | 14.6 | > 200 | > 13.7 | > 163 | –
2 | O=C(CN1CCc2c([nH]c3ccccc23)C1c1ccccc1)Nc1ccccc1Cl (configuration not stated) | 1.05 | 20.7 | > 200 | > 9.67 | > 190 | –
3 | O=C(CN1CCc2c([nH]c3ccccc23)C1c1ccccc1)Nc1ccc(F)cc1 (configuration not stated) | 4.16 | 15.1 | > 200 | > 13.2 | > 48.1 | –
4 | C[C@@H]1[C@H](O)[C@@H](C)/C=C/C=C/C=C/C=C/C=C/C=C/C=C/[C@H](O[C@@H]2O[C@H](C)[C@@H](O)[C@H](N)[C@@H]2O)C[C@@H]2O[C@](O)(C[C@@H](O)C[C@@H](O)[C@H](O)CC[C@@H](O)C[C@@H](O)CC(=O)O[C@H]1C)C[C@H](O)[C@H]2C(=O)O [AMPHOTERICIN B] | 0.32 | – | > 20 | > 260 | > 62.5 | –
5 | C/C=C1\CCN2CCc3c([nH]c4ccccc34)[C@H]2[C@@H]1[C@@H](C(=O)OC)[C@H]1NCCc2c1[nH]c1ccccc21 | – | – | – | – | – | 1.56 (≈ 3.15 µM)
6 | O=C(CN1CCc2c([nH]c3ccccc23)C1c1ccccc1)Nc1ccc([N+](=O)[O-])cc1 (configuration not stated) | 5.29 | 8.1 | > 200 | > 24.7 | > 37.8 | –
7 | Cc1ccc(NC(=O)CN2CCc3c([nH]c4ccccc34)C2c2ccccc2)c(C)c1 (configuration not stated) | 2.64 | 16.9 | > 200 | > 11.8 | > 75.8 | –
8 | O=C(CN1CCc2c([nH]c3ccccc23)C1c1ccccc1)Nc1cccc(Cl)c1 (configuration not stated) | 1.51 | 6.68 | > 200 | > 29.9 | > 132 | –
9 | Cc1ccc(NC(=O)CN2CCc3c([nH]c4ccccc34)C2c2ccccc2)cc1 (configuration not stated) | 6.31 | 19.2 | > 200 | > 10.4 | > 31.7 | –

More lines, in order of falling IC50 (Leishmania infantum [2]), values ahead:

Row | IC50 (Leishmania infantum [2]) [µM] | SMILES | IC50 (Leishmania infantum [1]) [µM] | CC50 [3] [µM] | selectivity ratio [4] | selectivity ratio [5] | IC50 (Leishmania infantum [6]) [µg/mL]
10 | 6.46 | COc1ccc(NC(=O)CN2CCc3c([nH]c4ccccc34)C2c2ccccc2)cc1 (configuration not stated) | > 100 | > 200 | – | > 30.9 | –
11 | 5.35 | COc1ccccc1NC(=O)CN1CCc2c([nH]c3ccccc23)C1c1ccccc1 (configuration not stated) | 1.99 | > 200 | > 100 | > 37.4 | –
12 | 3.75 | O=C(CN1CCc2c([nH]c3ccccc23)C1c1ccccc1)Nc1ccc(Cl)cc1 (configuration not stated) | 15.1 | 146 | 9.64 | 38.9 | –
13 | 2.25 | O=C(CN1CCc2c([nH]c3ccccc23)C1c1ccccc1)Nc1cccc2ccccc12 (configuration not stated) | > 100 | > 200 | – | > 88.9 | –
14 | 2.02 | O=C(CN1CCc2c([nH]c3ccccc23)C1c1ccccc1)Nc1cccc(C(F)(F)F)c1 (configuration not stated) | 45.2 | > 200 | > 4.43 | > 99 | –
15 | 1.68 | O=C(CN1CCc2c([nH]c3ccccc23)C1c1ccccc1)Nc1ccccc1 (configuration not stated) | 12.4 | > 200 | > 16.2 | > 119 | –
16 | 1.48 | Cc1cccc(NC(=O)CN2CCc3c([nH]c4ccccc34)C2c2ccccc2)c1 (configuration not stated) | 7.63 | > 200 | > 26.2 | > 135 | –
17 | 0.87 | O=C(CN1CCc2c([nH]c3ccccc23)C1c1ccccc1)Nc1cccc([N+](=O)[O-])c1 (configuration not stated) | > 100 | > 200 | – | > 230 | –
18 | 0.67 | Cc1ccccc1NC(=O)CN1CCc2c([nH]c3ccccc23)C1c1ccccc1 (configuration not stated) | 10.4 | > 200 | > 19.2 | > 298 | –
